The nature of experiment [1]: Antibacterial activity against Salmonella enterica ATCC 10708 after incubated for 16 to 48 hrs at 28 to 37 degC by spectrofluorometric method. Format: functional. The method, boiled down: (§1)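 Overnight cultures (16 h, 37 °C, 250 rpm) were grown in tryptic soy broth (S. aureus, M. luteus), LB (B. subtilis, E. coli), nutrient broth (S. enterica), Middlebrook 7H9 + OADC (M. aurum) or YAPD (S. cerevisiae). They were diluted to OD600 ~0.1 and exposed to serial dilutions from a final maximum of ~10 μg/mL, then shaken at 160 rpm. OD600 was normalized to DMSO control, and MIC was taken as the lowest concentration inhibiting growth.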

Another experiment has as its system Bacillus spizizenii. The experiment is described as follows: Antibacterial activity against Bacillus subtilis ATCC 6633 after incubated for 16 to 48 hrs at 28 to 37 degC by spectrofluorometric method. Format: functional. The method, boiled down: as §1
The test system of the next experiment is Staphylococcus aureus. The experiment is described as follows: Antibacterial activity against Staphylococcus aureus ATCC 6538 after incubated for 16 to 48 hrs at 28 to 37 degC by spectrofluorometric method. Type of experiment: functional. The method, boiled down: as §1
A further experiment deals with Mycolicibacterium aurum. Nature of the experiment: Antibacterial activity against Mycobacterium aurum ATCC 23366 after incubated for 16 to 48 hrs at 28 to 37 degC […]. Format: functional.
The test system of another experiment is Micrococcus luteus. The experiment is described as follows: Antibacterial activity against Micrococcus luteus ATCC 15307 after incubated for 16 to 48 hrs at 28 to 37 degC by spectrofluorometric method. Format: functional. The procedure, abridged:
as §1

A further experiment concerns Saccharomyces cerevisiae. Nature of the experiment: Antifungal activity against Saccharomyces cerevisiae ATCC 204508 after incubated for 16 to 48 hrs at 28 to 37 degC by spectrofluorometric method. Type of experiment: functional.
The test system of a further experiment is Escherichia coli. The experiment is described as follows: Antibacterial activity against Escherichia coli ATCC 12435 after incubated for 16 to 48 hrs at 28 to 37 degC by spectrofluorometric method. Type of experiment: functional. The procedure, abridged: as §1
The test system of another experiment is A549. The experiment is described as follows: Cytotoxicity against human A549 cells assessed as reduction in cell viability after 48 hrs by alamar blue assay. Format: functional, cell-based. To be noted: A549, 48 h. The procedure, abridged: (§2)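 A549 cells were grown in DMEM/F-12 Kaighn's and PC3 cells in MEM/EBSS, both with 10% heat-inactivated FBS, penicillin/streptomycin and 2 mM L-glutamine. Cells were seeded at 5 × 10^3 per well, attached 24 h at 37 °C in 5% CO2, then exposed for 2 days. Values are % of untreated control from three independent experiments.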
A general note: Alamar Blue is a resazurin reagent that responds to reducing activity.

The test system of the next experiment is PC-3. Nature of the experiment: Cytotoxicity against human PC3 cells assessed as reduction in cell viability after 48 hrs by alamar blue assay. Type of experiment: functional, cell-based. To be noted: PC-3, 48 h. The method, boiled down:
as §2

Molecules are shown by their SMILES. Values after ≈ are worked out from the molar mass of the structure shown. Numbered stars: 1 amine (or outer) side, 2 acyl side, 3 side chain; on linkers, the order of the positions; unused ones are H or OH. Bridge positions count the residues as written; N and C are the ends. Square brackets hold non-standard residues; d marks the D form. Peptide text beside a SMILES is read from it. I, II: the chains in the order shown. Actinocin(1to9) = Cc1c2oc3c(C)ccc(C(=O)[*:2])c3nc-2c(C(=O)[*:1])c(N)c1=O; Actinocin(9to1) = Cc1c2oc3c(C)ccc(C(=O)[*:1])c3nc-2c(C(=O)[*:2])c(N)c1=O; Pro(3S-OH,5S-Me) = C[C@H]1C[C@H](O)[C@@H](C(=O)O)N1; X2 = O=C([C@@H](N[*:1])[C@@H](CCl)O[*:3])[*:2]; X1 = O=C([C@@H](N[*:1])[C@@H](CO)O[*:3])[*:2]; Pro(5S-Me) = C[C@H]1CC[C@@H](C(=O)O)N1; Pro(4-oxo) = O=C1CN[C@H](C(=O)O)C1; NMeV = CN[C@H](C(=O)O)C(C)C; NMeA = CN[C@@H](C)C(=O)O; Sar = CNCC(=O)O

Consider `Cc1c2oc3c(C)ccc(C(=O)N[C@@H]4C(=O)N[C@H](C(C)C)C(=O)N5[C@H](C(=O)N(C)CC(=O)N(C)[C@@H](C(C)C)C(=O)O[C@@H]4C)[C@@H](O)C[C@@H]5C)c3nc-2c(C(=O)N[C@@H]2C(=O)N[C@H](C(C)C)C(=O)N3CC(=O)C[C@H]3C(=O)N(C)CC(=O)N(C)[C@@H](C)C(=O)O[C@@H]2C)c(N)c1=O` (I: T[dV][Pro(4-oxo)][Sar][NMeA] / II: T[dV][Pro(3S-OH,5S-Me)][Sar][NMeV]; ester I:1-I:C, II:1-II:C; linker I:N-II:N via Actinocin(1to9)), for which the MIC – broadly, the lowest concentration found to suppress growth – in [1] was over 9.45 µg/mL.

As to `Cc1c2oc3c(C)ccc(C(=O)N[C@@H]4C(=O)N[C@H](C(C)C)C(=O)N5[C@H](C(=O)N(C)CC(=O)N(C)[C@@H](C(C)C)C(=O)O[C@@H]4C)[C@@H](O)C[C@@H]5C)c3nc-2c(C(=O)OC[C@H](O)[C@@H]2NC(=O)[C@H](C)N(C)C(=O)CN(C)C(=O)[C@@H]3CC(=O)CN3C(=O)[C@@H](C(C)C)NC2=O)c(N)c1=O`, the MIC in the experiment on Bacillus spizizenii was over 9.33 µg/mL; against Staphylococcus aureus it was over 9.33 µg/mL; with Mycolicibacterium aurum it was over 9.33 µg/mL; in [1], over 9.33 µg/mL; against Micrococcus luteus, 4.67 µg/mL (≈ 3.63 µM); in the experiment with Saccharomyces cerevisiae it was over 9.33 µg/mL. The molecule further gave an MIC against Escherichia coli of over 9.33 µg/mL.

As for `Cc1c2oc3c(C)ccc(C(=O)N[C@@H]4C(=O)N[C@H](C(C)C)C(=O)N5[C@@H](C)CC[C@H]5C(=O)N(C)CC(=O)N(C)[C@@H](C(C)C)C(=O)O[C@@H]4C)c3nc-2c(C(=O)N[C@@H]2C(=O)N[C@H](C(C)C)C(=O)N3CC(=O)C[C@H]3C(=O)N(C)CC(=O)N(C)[C@@H](C)C(=O)O[C@@H]2C)c(N)c1=O` (I: T[dV][Pro(4-oxo)][Sar][NMeA] / II: T[dV][Pro(5S-Me)][Sar][NMeV]; ester I:1-I:C, II:1-II:C; linker I:N-II:N via Actinocin(1to9)), the MIC in experiment [1] was over 9.57 µg/mL; in the experiment with Micrococcus luteus, 0.003 µg/mL (≈ 0.00239 µM).

As to `Cc1c2oc3c(C)ccc(C(=O)N[C@@H]4C(=O)N[C@H](C(C)C)C(=O)N5CCC[C@H]5C(=O)N(C)CC(=O)N(C)[C@@H](C(C)C)C(=O)O[C@@H]4C)c3nc-2c(C(=O)N[C@@H]2C(=O)N[C@H](C(C)C)C(=O)N3CCC[C@H]3C(=O)N(C)CC(=O)N(C)[C@@H](C(C)C)C(=O)O[C@@H]2C)c(N)c1=O` [DACTINOMYCIN] (I: T[dV]P[Sar][NMeV] / II: T[dV]P[Sar][NMeV]; ester I:1-I:C, II:1-II:C; linker I:N-II:N via Actinocin(1to9)), the MIC came to 0.002 µg/mL (≈ 0.00159 µM) in the experiment on Bacillus spizizenii; 0.006 µg/mL (≈ 0.00478 µM) against Staphylococcus aureus; 0.6 µg/mL (≈ 0.478 µM) against Mycolicibacterium aurum; 9.57 µg/mL (≈ 7.62 µM) in experiment [1]; 0.003 µg/mL (≈ 0.00239 µM) in the experiment on Micrococcus luteus; 4.79 µg/mL (≈ 3.82 µM) against Saccharomyces cerevisiae.

For `Cc1c2oc3c(C)ccc(C(=O)N[C@@H]4C(=O)N[C@H](C(C)C)C(=O)N5[C@H](C(=O)N(C)CC(=O)N(C)[C@@H](C(C)C)C(=O)O[C@@H]4C)[C@@H](O)C[C@@H]5C)c3nc-2c2c(c1=O)N[C@H]([C@@H]1NC(=O)[C@H](C)N(C)C(=O)CN(C)C(=O)[C@@H]3CC(=O)CN3C(=O)[C@@H](C(C)C)NC1=O)COC2=O`, the MIC in the experiment on Bacillus spizizenii is 0.59 µg/mL (≈ 0.465 µM); with Staphylococcus aureus, 2.37 µg/mL (≈ 1.87 µM); against Mycolicibacterium aurum, 0.95 µg/mL (≈ 0.748 µM); in experiment [1], over 9.46 µg/mL; in the experiment on Micrococcus luteus it was 0.59 µg/mL (≈ 0.465 µM); in the experiment with Saccharomyces cerevisiae, 9.46 µg/mL (≈ 7.45 µM). For the same molecule, the MIC in the experiment on Escherichia coli is over 9.46 µg/mL. The EC50 (commonly the concentration at which the effect is half-maximal) was 71.5 nM in the experiment on A549 and 76.7 nM in the experiment with PC-3.

Consider `Cc1c2oc3c(C)ccc(C(=O)N[C@@H]4C(=O)N[C@H](C(C)C)C(=O)N5[C@H](C(=O)N(C)CC(=O)N(C)[C@@H](C(C)C)C(=O)O[C@@H]4C)[C@@H](O)C[C@@H]5C)c3nc-2c(C(=O)N[C@@H]2C(=O)N[C@H](C(C)C)C(=O)N3CC(=O)C[C@H]3C(=O)N(C)CC(=O)N(C)[C@@H](C)C(=O)O[C@@H]2CO)c(N)c1=O` (I: [X1][dV][Pro(4-oxo)][Sar][NMeA] / II: T[dV][Pro(3S-OH,5S-Me)][Sar][NMeV]; ester I:1-I:C, II:1-II:C; linker I:N-II:N via Actinocin(1to9)), for which the figures for the MIC (in experiment [1]; in the experiment with Micrococcus luteus) were over 9.33 µg/mL and 0.12 µg/mL (≈ 0.0932 µM), respectively.

With `Cc1c2oc3c(C)ccc(C(=O)N[C@@H]4C(=O)N[C@H](C(C)C)C(=O)N5[C@H](C(=O)N(C)CC(=O)N(C)[C@@H](C(C)C)C(=O)O[C@@H]4C)[C@@H](O)C[C@@H]5C)c3nc-2c(C(=O)N[C@@H]2C(=O)N[C@H](C(C)C)C(=O)N3CC(=O)C[C@H]3C(=O)N(C)CC(=O)N(C)[C@@H](C)C(=O)O[C@@H]2CCl)c(N)c1=O` (I: [X2][dV][Pro(4-oxo)][Sar][NMeA] / II: T[dV][Pro(3S-OH,5S-Me)][Sar][NMeV]; ester I:1-I:C, II:1-II:C; linker I:N-II:N via Actinocin(1to9)), in experiment [1], the MIC is over 9.2 µg/mL.

Regarding `Cc1c2oc3c(C)ccc(C(=O)N[C@@H]4C(=O)N[C@H](C(C)C)C(=O)N5[C@@H](C)CC[C@H]5C(=O)N(C)CC(=O)N(C)[C@@H](C(C)C)C(=O)O[C@@H]4C)c3nc-2c(C(=O)N[C@@H]2C(=O)N[C@H](C(C)C)C(=O)N3[C@@H](C)CC[C@H]3C(=O)N(C)CC(=O)N(C)[C@@H](C(C)C)C(=O)O[C@@H]2C)c(N)c1=O` (I: T[dV][Pro(5S-Me)][Sar][NMeV] / II: T[dV][Pro(5S-Me)][Sar][NMeV]; ester I:1-I:C, II:1-II:C; linker I:N-II:N via Actinocin(9to1)), the figures for the MIC (in the experiment with Bacillus spizizenii; in experiment [1]) were 0.006 µg/mL (≈ 0.00467 µM) and over 9.36 µg/mL, respectively.

`Cc1c2oc3c(C)ccc(C(=O)N[C@@H]4C(=O)N[C@H](C(C)C)C(=O)N5[C@H](C(=O)N(C)CC(=O)N(C)[C@@H](C(C)C)C(=O)O[C@@H]4C)[C@@H](O)C[C@@H]5C)c3nc-2c(C(=O)OC[C@H](O)[C@@H]2NC(=O)[C@H](C)N(C)C(=O)CN(C)C(=O)[C@@H]3C[C@@H](O)CN3C(=O)[C@@H](C(C)C)NC2=O)c(N)c1=O`: the MIC in the experiment with Bacillus spizizenii was over 9.32 µg/mL; in the experiment with Staphylococcus aureus, over 9.32 µg/mL; in the experiment with Mycolicibacterium aurum, over 9.32 µg/mL; in experiment [1] it was over 9.32 µg/mL; in the experiment on Micrococcus luteus, 4.66 µg/mL (≈ 3.61 µM); in the experiment with Saccharomyces cerevisiae it was over 9.32 µg/mL. The molecule also yielded an MIC against Escherichia coli of over 9.32 µg/mL.

For the origin of these results see ChEMBL document CHEMBL4041498, “Antibacterial and Cytotoxic Actinomycins Y6-Y9 and Zp from Streptomyces sp. Strain Gö-GS12” (J Nat Prod, 2016).
